According to ChEMBL document CHEMBL1152870, “Design and synthesis of novel dihydroquinoline-3-carboxylic acids as HIV-1 integrase inhibitors” (Bioorg Med Chem, 2009):

Columns and labels:
[1] = target: T1, Human immunodeficiency virus type 1 integrase (Human immunodeficiency virus 1, UniProt Q7ZJM1); test: Inhibition of HIV1 integrase strand transfer activity by PAGE
HCT-116 [2] = test: Cytotoxicity against human HCT116 cells expressing p53 after 72 hrs by MTT assay; format: functional; conditions: HCT-116, 72 h
How it was run: (§1)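 HCT116 p53+/+ or p53−/− cells grown as monolayers in RPMI 1640 with 10% FBS and 2 mmol/L L-glutamine at 37 °C, 5% CO2, and used in exponential growth. Cells were seeded, allowed to attach, then exposed continuously to drug for 72 h. DMSO stocks were diluted in medium. MTT (0.5 mg/mL final) was added for 4 h at 37 °C and read at 570 nm. Triplicates; IC50 from log concentration versus % cells killed.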

HCT-116 [3] = test: Cytotoxicity against p53 deficient human HCT116 cells after 72 hrs by MTT assay; format: functional; conditions: HCT-116, 72 h; how it was run: as §1
[4] = target: T1, Human immunodeficiency virus type 1 integrase; test: Inhibition of HIV1 integrase 3' processing activity by PAGE

T1 sequence (Q7ZJM1 whole entry): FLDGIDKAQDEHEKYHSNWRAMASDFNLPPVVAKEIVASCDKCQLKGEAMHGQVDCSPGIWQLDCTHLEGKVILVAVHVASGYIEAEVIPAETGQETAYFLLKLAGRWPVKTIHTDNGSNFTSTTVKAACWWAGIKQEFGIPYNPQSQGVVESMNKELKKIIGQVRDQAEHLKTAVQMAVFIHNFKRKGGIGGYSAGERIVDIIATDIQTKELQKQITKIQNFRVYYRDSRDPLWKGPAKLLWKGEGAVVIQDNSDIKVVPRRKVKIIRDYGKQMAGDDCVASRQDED

| SMILES | IC50 [1] [µM] | IC50 [4] [µM] | CC50 (HCT-116 [2]) [µM] | CC50 (HCT-116 [3]) [µM] |
| --- | --- | --- | --- | --- |
| CCOC(=O)c1c(O)c2cc(OC)ccc2n(C)c1=O | > 1000 | > 1000 | > 10 | > 10 |
| CCCCCn1c(=O)c(C(=O)Nc2cc([N+](=O)[O-])ccc2O)c(O)c2ccccc21 | 9 | 9 | > 10 | > 10 |
| COc1ccc2c(c1)c(O)c(C(=O)O)c(=O)n2C | 320 | 580 | > 10 | > 10 |
| CCOC(=O)c1c(O)c2cc(Cc3ccc(F)cc3)ccc2n(C)c1=O | 220 | 800 | > 10 | > 10 |
| O=C(O)C(=O)CC(=O)c1cccn1Cc1ccc(F)cc1 |  |  | > 10 | > 10 |
| CCCCCn1c(=O)c(C(=O)O)c(O)c2cc(Cc3ccc(F)cc3)ccc21 | 5 | 92 | > 10 | > 10 |

Now from value to molecule, other results behind:

| IC50 [1] [µM] | IC50 [4] [µM] | SMILES | CC50 (HCT-116 [2]) [µM] | CC50 (HCT-116 [3]) [µM] |
| --- | --- | --- | --- | --- |
| 6 | 45 | Cn1c(=O)c(C(=O)O)c(O)c2cc(Cc3ccccc3)ccc21 | > 10 | > 10 |
| 0.9 | 23 | Cn1c(=O)c(C(=O)O)c(O)c2cc(Cc3ccc(F)cc3)ccc21 | > 10 | > 10 |
| 14 | 34 | Cn1c(=O)c(C(=O)O)c(O)c2cc(Oc3ccccc3)ccc21 | > 10 | > 10 |
| 110 | 275 | CCOC(=O)c1c(O)c2cc(Cc3ccccc3)ccc2n(C)c1=O | > 10 | > 10 |
